# Only a selection was taken, and hits are over-represented in it overall.
# PostGolgi yeast = growth inhibition of a yeast mutant, post-Golgi transport screen. 98,000 compounds, 0.9% hits. post-Golgi transport phenotypic cell assay. inhibition, % at 10 µM. AID 739;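 also: yeast cells grown in 1536-well plates; yeast grown about 18 h at 30C before absorbance read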
# BB579 growth dn = yeast BB579 growth reduction in restrictive medium; S. cerevisiae BB579 growth, OD615, 48 h; inhibition, % at 10 µM; 140,000 compounds, 0.51% hits; AID 804;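 active = inhibition above a set limit, 3 SD over the mean compound inhibition, cut at about 44% in these data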
#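 Test system: S. cerevisiae DeaD strain BB579 yeast; Medium: restrictive CSMM-D medium; Compound: one dose, 10 µM compound with 0.25% DMSO; Incubation: 4 h cell preincubation, 48 h compound exposure, 30 °C humidified; Signal: OD at 615 nm; Benchmarks: amphotericin B at 10 µg/mL as positive control.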
# Yeast life ext = yeast lifespan extension. 130,000 compounds, 0.68% hits. S. cerevisiae growth with nicotinamide, OD615; deaD strain in restrictive glucose medium. AID 775. inhibition of the nicotinamide effect, % at 10 µM;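 active = inhibition above a set limit, placed 3 SD over the median of all compounds, cut at about 26% in these data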;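 also: 0% = nicotinamide-treated wells and 100% = cells grown without nicotinamide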
#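 assay system = DeaD-strain S. cerevisiae | buffer or medium = restrictive glucose medium | reagent = 1.5 mM nicotinamide | compound = 10 µM single point, 0.25% DMSO | incubation = 48 h compound exposure at 30 °C, humidified | signal = OD615 measurement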
# PostGolgi ctrl = growth of the yeast control strain, post-Golgi counter-screen; efflux-deficient yeast background strain, growth absorbance A615, 16 h; AID 738; inhibition, % at 10 µM; 98,000 compounds, 5% hits
# Starred values were filed as active, the others as inactive; · = not tested or not shown. Rule as the data show it, unless noted: active = inhibition above about 30%; inactive = the rest.
SMILES,PostGolgi yeast,BB579 growth dn,Yeast life ext,PostGolgi ctrl
CSc1nnc(-c2sc3cc(C(F)(F)F)cnc3c2-c2ccccc2)n1C,-5,-4,-4,6
CCn1ncc(/C=N/NC(=O)c2ccc3c(c2)OCO3)c1C,3,-11,120*,33*
CSc1cccc(NC(=O)CN(c2cc(C)ccc2C)S(C)(=O)=O)c1,1,-21,-12,5
CC(C)Cc1nnc(NS(=O)(=O)c2ccc(Cl)cc2)s1,-1,-18,26*,11
CCc1c(C)nc2cc(-c3cc(OC)cc(OC)c3)nn2c1N1CCCC1,1,-43,-9,43*
CC1CCN(c2nc3c(c(=O)[nH]c(=O)n3C)n2Cc2ccccc2)CC1,-1,-4,1,10
CCC1CC(C)(C(=O)Nc2ccc(S(N)(=O)=O)cc2)OC1=O (centres undefined),5,-8,49*,5
O=C(Nc1ccccc1Oc1ccccc1)c1ccc(Br)o1,3,-15,-7,51*
CC1CCN(C(=O)Nc2cccc(NC(=O)N3CCC(C)CC3)c2)CC1,-2,-14,-8,30*
CCCCOC(=O)c1ccc(NC(=O)/C=C/c2cccs2)cc1,·,-19,1,·
O=c1c2ccccc2nc(SCc2nnc(-c3ccccc3Br)o2)n1-c1ccccc1,-1,-9,-4,39*
CCOC(=O)CCS(=O)(=O)c1nc(-c2ccccc2)cc(C(F)(F)F)n1,-6,-32,67*,73*
CN=C(Nc1cc(Cl)ccc1Cl)SC1CC(=O)N(c2ccc(C(=O)OC)cc2)C1=O (centres undefined),17,19,-7,38*
C=CCn1c(SC(C)C(=O)NCCC2=CCCCC2)nc2ccccc2c1=O (centres undefined),-7,6,1,32*
COCc1nc2ccccc2n1Cc1ccc(Br)cc1,-3,-47,-9,36*
O=C(O)c1ccccc1C(=O)Nc1nccs1,-18,-5,12,30*
Cn1ccnc1SCC(=O)NC12CC3CC(CC(C3)C1)C2,2,-33,-9,3
Cc1ccc(NC(=O)Cc2nc(CSc3nnc(-c4ccc5c(c4)OCO5)o3)cs2)cc1,15,-67,-2,21
CCn1cnc2c1c(=O)n(Cc1csc(-c3ccccc3)n1)c(=O)n2Cc1ccccc1,-2,-49,-4,48*
O=Cc1cc2ccccc2nc1SCc1ccc(Cl)cc1,68*,-27,34*,23
Cc1ccccc1-c1nc2ccccc2c(=O)n1/N=C/c1ccccc1[N+](=O)[O-],0,-50,-12,47*
CCn1cnc2sc(C)c(C)c2c1=O,12,-28,-14,32*
NC(N)=N/N=C/c1ccc(OCc2ccc(Cl)cc2)cc1,-9,78*,-10,63*
Cc1cc(O)ccc1NC(=O)CCN1C(=O)c2ccc([N+](=O)[O-])cc2C1=O,·,14,-1,·
O=C1OCC(CO)(CO)N=C1NNc1ccc(Cl)c(Cl)c1,92*,98*,-19,19
SMILES,PostGolgi yeast,BB579 growth dn,Yeast life ext,PostGolgi ctrl
O=C(CSc1nnc(COc2ccc(Cl)cc2)o1)N1c2ccccc2CCc2ccccc21,-8,-47,0,31*
Cc1nc2ccccc2nc(C)c1=NO,1,-26,6,3
Cc1nn(-c2ccccc2)c(C)c1/C=N\N1CCN(c2ccc(Cl)cc2)CC1,66*,11,-3,47*
O=C(CCCCl)NC1=NN(c2ccccc2)C(=O)C1,·,-27,7,·
C=C1C(=O)C=C2CN(C(=O)c3ccccc3)[C@@](Cc3ccc(F)cc3)(C(=O)OC)[C@@H]12,·,-15,43*,·
COC(=O)c1nn(-c2cccc(C)c2)c2nnc(Cc3ccccc3)c(=O)n12,·,-16,26*,·
Cc1cc(C)cc(-n2nnc(C(=O)NCc3ccc4c(c3)OCO4)c2N)c1,-3,-34,-9,31*
CCOc1ccc(OCCOCCNCCOC)cc1,·,-11,4,·
CCn1ncc(CNC(=O)C2(C)CC2(Cl)Cl)c1C (centres undefined),·,-23,3,·
CC(C)(C)NC(=O)CCN(/N=C/c1ccc([N+](=O)[O-])o1)C1=NS(=O)(=O)c2ccccc21,·,-21,1,·
c1ccc2c(c1)nnn1c3ccccc3nc21,9,65*,-15,-10
CN(Cc1ccccc1)C(=O)Cn1c(=O)oc2cc(S(=O)(=O)N3CCCC3)ccc21,1,-30,-5,35*
CCOc1cc(C)cc2oc(=O)cc(-c3ccccc3)c12,21,-31,-7,32*

# From PubChem
